Like-named read-outs stand apart in the source and are kept apart here.

Series [1] concerns AR + TNBC. To be noted: cited from earlier work.
Series [2] relates to mCRPC. The settings on record: compared to placebo, cited from earlier work.
The nature of series [3]: Population PK model of seviteronel. To be noted: for predicted accumulation: from simulated half-life 17.5 h. The series is classed as in vivo, human. In outline: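 Dense and sparse plasma concentrations (sparse from cycle 1 day 14, then every other cycle; LC-MS/MS; BQL excluded) were pooled; fed and fasted first doses counted as separate patients. One-, two- and three-compartment models with first-order or saturable absorption/elimination were tested, with exponential between-subject variability. Covariates tested: sex, body weight, prandial status, dexamethasone. Selection used OFV (−2LL; ΔOFV > 3.84, α = 0.05). Evaluation used a VPC with 200 simulated replicates (5th/50th/95th percentiles) and a split-off trough validation dataset.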

The test system of series [4] is CYP3A4. The settings on record: 1μM substrate over 60 min; ref unpublished data on file; cited from earlier work.
Series [5] is described as follows: Previously reported noncompartmental clinical PK of seviteronel. The series is classed as in vivo, human. To be noted: with BID dosing, predicted from half-lives of 6.4 to 9.2 h.
Series [6] deals with CYP2C9. To be noted: 1uM substrate over 60 min; ref unpublished data on file; cited from earlier work.
Series [7] deals with CYP17 lyase. The settings on record: cited from earlier work.
Series [8] has as its system CYP2C19. To be noted: 1uM substrate over 60 min; ref unpublished data on file; cited from earlier work.
For series [9] the following is noted: cited from earlier work.
The conditions of series [10]: men taking 600 mg QD; cited from earlier work.
Series [11] is described as follows: Noncompartmental analysis of seviteronel plasma PK in patients. It is filed as in vivo, human.
The mark [12] stands for this setting: apparent oral inter-compartmental clearance.
Setting [13] is: apparent oral total systemic clearance.
[14] abbreviates: apparent oral volume of distribution of the central compartment.
[15] abbreviates: apparent oral volume of distribution of the peripheral compartment.
Where [16] appears, read: transit rate between compartments of the transit absorption model.

Take `CC(=O)O[C@H]1CC[C@@]2(C)C(=CC[C@@H]3[C@@H]2CC[C@]2(C)C(c4cccnc4)=CC[C@@H]32)C1` [abiraterone acetate]: the “radiographic progression-free survival (rPFS)” value in series [1] (in combination with prednisone, women with AR + (> 0% by IHC) TNBC) is 11.2 weeks.

Take `CNC(=O)c1ccc(N2C(=S)N(c3ccc(C#N)c(C(F)(F)F)c3)C(=O)C2(C)C)cc1F` [enzalutamide]: the “improvement in overall survival (OS)” value in series [2] (post-chemotherapy) was 4.8 mo; in series [2] (pre-chemotherapy), 2.4 mo. In addition, the “overall reduction in risk of death” value in series [2] (post-chemotherapy) was 37%; in series [2] (pre-chemotherapy), 29%. Further, the “radiographic progression-free survival (rPFS)” value in series [1] (single-arm, open-label study, women with AR + (≥ 10% by IHC) TNBC) was 14.7 weeks.

In the case of `CC(C)[C@](O)(c1ccc2cc(OC(F)F)c(OC(F)F)cc2c1)c1c[nH]nn1` [seviteronel], in series [3] (200 replicates), the “CL/F, bootstrap mean estimate” value was 6.89 L/h; the “Ka, bootstrap mean estimate” value was 2.47 h⁻¹; the “Ktr, bootstrap mean estimate” value is 1.98 L/h; the “Q/F, bootstrap mean estimate” value was 6.99 L/h. Moreover, in series [3] (200 replicates), the “V/F, bootstrap mean estimate” value was 99.97 L and the “Vp/F, bootstrap mean estimate” value is given as 352.6 L. In series [3] (after accounting for sex effect), the “BSV on CL/F” value turned out to be 45%. In series [3] (setting [12]), the “Q/F, base model estimate” value is reported as 6.99 L/h and the “Q/F, final model estimate” value was 6.99 L/h. For the same compound, in [3] (setting [13]), the “CL/F, base model estimate” value is 7.15 L/h and the “CL/F, final model estimate” value is reported as 6.69 L/h. In series [3] (setting [14]), the “V/F, base model estimate” value was 69.9 L and the “V/F, final model estimate” value is 99.97 L. In addition, in [3] (setting [15]), the “Vp/F, base model estimate” value was 369 L and the “Vp/F, final model estimate” value is 343.4 L. For the same compound, the “BSV of V/F” value in series [3] (before sex and body weight were included on CL/F) was determined as 62.9%. Moreover, in [3] (covariate effect on CL/F by Sex), the “dCLdSex, final model estimate” value was 0.5883. Moreover, in series [3] (covariate effect on CL/F by Sex, 200 replicates), the “dCLdSex, bootstrap mean estimate” value is reported as 0.559. Further, the “dCLdWt, final model estimate” value in series [3] (covariate effect on CL/F by body weight) is listed as 0.2514. The “dCLdWt, bootstrap mean estimate” value in series [3] (covariate effect on CL/F by body weight, 200 replicates) is reported as 0.3595. Also, in series [3] (final model), the “Between subject variability (%CV; ω) on Ka” value came to 133%, the “Between subject variability (%CV; ω) on Ktr” value stood at 94.9%, the “Between subject variability (%CV; ω) on Q/F” value amounted to 51.5% and the “Between subject variability (%CV; ω) on V/F” value came out at 51.4%. For the same compound, the “Between subject variability (%CV; ω) on Vp/F” value in [3] (final model) was determined as 35.9%. Moreover, the “Between subject variability (%CV; ω) on CL/F” value in series [3] (final model, sex and body weight on CL/F) was 37.4%. In addition, in [3] (first-order absorption rate), the “Ka, base model estimate” value was 1.99 h⁻¹ and the “Ka, final model estimate” value was 2.49 h⁻¹. Also, the “BSV on CL/F” value in series [3] (overall, before covariates) worked out at 59.6%. In series [3] (setting [16]), the “Ktr, base model estimate” value was 1.99 L/h and the “Ktr, final model estimate” value was 1.99 L/h. The predicted accumulation in series [3] (with BID dosing) was 164%. For the same compound, in [3] (with QD dosing), the predicted accumulation is given as 63%. In addition, the loss of substrate in series [4] is recorded as 57%. In addition, the “predicted accumulation to steady-state” value in series [5] was 37–68%. For the same compound, the loss of substrate in series [6] is recorded as 100%. In addition, in [7], the “selectivity for inhibition of CYP17 lyase versus hydroxylase” value is given as “tenfold”. For the same compound, the loss of substrate in series [8] is reported as 100%. Also, the DLTs entry in series [9] (450 mg QD) was “no reported DLTs”. For the same compound, in series [9] (CRPC men treated with seviteronel), the “time for drug-related adverse events to resolve to baseline” value is 2–3 weeks. In [9] (women), the “Grade 1 events, 600 mg QD relative to 450 mg QD” value is on record as “five times more”. Further, the CMAX in [10] is reported as 4403 ± 1817 ng/mL. Besides, the “food effect on PK” value in series [11] (Study 001, fasted vs fed) was “no statistically-significant food effect”. In addition, the “half-life longer with 48 h sampling than calculated with 0–24 h sampling” value in [11] (Study 002) is listed as ~ 60%. In series [11] (Study 002, QD dosing), the “steady-state AUCTAU higher than first-dose AUCINF” value was ~ 60%. Moreover, the “steady-state trough levels with vs without dexamethasone” value in series [11] (dexamethasone 0.5 mg daily co-administration) was “no statistically significant differences were observed”. For the same compound, the accumulation at steady-state in series [11] (observed plasma concentrations, Fig. 1) is listed as ~ 60%.

The record behind these values is paper PMC8132106 (Cancer chemotherapy and pharmacology, 2019).
